KCNQ1 pot: potentiates or activates the human KCNQ1 potassium channel; actives 0.35% (n = 310,000); CHO-K1 KCNQ1, thallium flux FluxOR fluorescence; hits give high values; B-score at 10 µM; P51787; AID 2648;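 active = fluorescence ratio B-score, a plate-corrected score, at least three library SD, with initial intensity B-score within 5 SD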
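Schedule – 37 °C overnight plating, 90-min dark dye load, 20-min compound pretreatment · System – stable KCNQ1 CHO-K1 line · Probe or stimulus – thallium- and potassium-containing depolarizing buffer · Measured by – kinetic FluxOR fluorescence, 10 s baseline plus 110 s post-stimulus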
SUMO Mot1 rescue: blocks SUMOylation pathway, rescuing yeast Mot1-301 growth; S. cerevisiae Mot1-301 growth rescue, ATP luminescence, 38.5C; percent above DMSO median, 100 means doubled; growth rescue, % at 18.8 µM; actives 1% (n = 320,000);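 active = every valid replicate shows activation above 250% relative to neutral control wells; inactive = the rest, any valid replicate at or below 250%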
Cl transport mod: modulators of human KCC2 chloride dependent transport. Q9H2X9. KCC2 cells, thallium flux FluoZin-2 fluorescence. actives 2.2% (n = 190,000). B-score of Tl+ flux slope (higher = more flux/activation; lower = inhibition) at 10 µM;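 active = thallium flux slope and its plate-corrected score both differing from the plate sample mean at a set confidence after two filtering rounds, in either direction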;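 note: slope of fluorescence scaled to starting intensity during 10 to 20 s after thallium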
KCNQ1 block: inhibitors of human KCNQ1 potassium channel | P51787 | CHO-K1 KCNQ1, FluxOR thallium flux fluorescence; hits give high values | actives 1.3% (n = 310,000) | AID 2642 | B-score at 10 µM;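 active = compounds whose thallium flux B-score, printed positive for inhibition, exceeds three library SD while starting fluorescence stays within three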;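 note: channel opened by potassium depolarization with thallium stimulus after 20 min compound exposure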
hERG rescue: compounds protecting human hERG from proarrhythmic drug block; Q12809; CHO-hERG, FluxOR thallium flux, dofetilide IC70 present; activation (rescue from dofetilide block), less the hit threshold, % at 10 µM; actives 0.51% (n = 310,000); AID 1511;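 active = activation above the mean of controls blocked by dofetilide plus 5 SD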;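 note: thallium influx through hERG after potassium depolarization seen as dye fluorescence rise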
AI-2 QS modul: modulates the Vibrio harveyi AI-2 quorum sensing system; Vibrio harveyi JMH597 AI-2 luminescence/OD600 ratio, 9 h; hits give low values; strain lacks LuxN and CqsS sensors; 0 = neutral-control median; activity change, % at 7.5 µM; actives 0.4% (n = 300,000); AID 2094; in the data active = activity change below about -75%, passing the limit was not always enough; inconclusive = no clear call, values can overlap the other calls;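 note: luminescence divided by OD600 gain over 9 h not by final OD600 alone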
KCC2 secondary: KCC2 (human) modulation, secondary assay; HEK293-KCC2, thallium flux, FluoZin2 fluorescence; hits give high values; actives 15% (n = 3,700); normalised thallium flux (F/F0 slope) at 10 µM; AID 1713; shares compounds with Cl transport mod;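 active = thallium flux slope above the same plate's solvent-only control mean plus 3 SD; inconclusive = the two replicate wells disagree; inactive = no significant difference from solvent-only control wells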
KCC2 bumet counter: thallium flux persisting under bumetanide in KCC2 cells, counter-screen secondary assay | shares compounds with Cl transport mod | HEK293-KCC2 + bumetanide/ouabain, thallium flux FluoZin2; hits give high values | normalized thallium flux at 10 µM | actives 49% (n = 3,700) | AID 1714;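 active = thallium entry rate above the same plate's blocked-transporter control wells by more than 3 SD; inconclusive = the two repeat wells disagree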;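 note: raw slope of fluorescence over initial fluorescence between 10 and 20 s after thallium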
KCC2 secondary2: confirmation of human KCC2 transport modulators | shares compounds with Cl transport mod | HEK293-KCC2, thallium flux FluoZin2 fluorescence; actives lie on both sides; F/F0 rise rate, 10–20 s post-thallium | normalized thallium flux at 10 µM | actives 23% (n = 3,700) | AID 1715;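 active = thallium flux slope more than 3 SD above or below the plate's solvent-only control mean, mostly below; inconclusive = the two repeat wells disagreed; inactive = no significant shift from solvent-only controls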
HEK293 Tl flux: parental HEK flux effect, counter-screen; HEK293 parental cells, thallium flux FluoZin2, ouabain; baseline-ratio fluorescence slope, 10–20 s after thallium; actives 46% (n = 3,700); shares compounds with Cl transport mod; AID 1716; thallium flux rate (normalised fluorescence) at 10 µM;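 active = thallium flux rate significantly above the same plate's solvent-only control wells, beyond their mean plus 3 SD; inconclusive = the two replicate wells gave conflicting results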
KCC2 retest ouab: confirmation of human KCC2 modulators with ouabain | actives 48% (n = 3,700) | raw Tl+ flux slope (below DMSO = inhibition, above = activation) at 10 µM | AID 1717 | HEK293-KCC2, thallium flux FluoZin2 fluorescence; bidirectional: low = inhibitor, high = activator | shares compounds with Cl transport mod;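 active = thallium flux slope beyond 3 SD from same-plate DMSO control mean in most replicates, usually higher, sometimes lower; inconclusive = repeat tests gave conflicting results; inactive = no significant difference from controls in most replicates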;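 note: slope of initial-normalized fluorescence between seconds 10 and 20 after thallium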
HEK293 Tl flux2: counter-screen for KCC2 modulators: effect in parental HEK293 cells. shares compounds with Cl transport mod. thallium flux FluoZin-2 fluorescence slope. thallium flux slope at 10 µM. actives 33% (n = 3,700). AID 1718;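 active = thallium flux slope above the same plate's solvent-control mean plus 3 SD in both duplicate wells; inconclusive = duplicate wells that disagreed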;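 note: run without ouabain in cells lacking the KCC2 cotransporter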
Large screens that a line does not name were inactive (follow-up assays come after a bar, where shown). Shown are actives, neighbours in structure and some others; about 4.2% of the full set was active somewhere.

Cc1cccc(Nc2nnc(SCC(=O)Nc3cccc(S(=O)(=O)N4CCCCC4)c3)s2)c1	Cl transport mod -5.1 | KCC2 secondary inactive | KCC2 bumet counter inactive | KCC2 secondary2 inconclusive | HEK293 Tl flux inconclusive | KCC2 retest ouab 0.014 | HEK293 Tl flux2 inactive
Cc1cc(C(=O)O)ccc1-c1ccc(/C=C2\NC(=O)N(Cc3ccccc3Cl)C2=O)o1	none
O=C(COc1c(Cl)cccc1Cl)Nc1ccccc1N1CCCC1	none (no result: Cl transport mod)
Cc1ccc(C(=O)O)cc1-c1ccc(/C=C2/NC(=O)N(c3ccccc3)C2=O)o1	Cl transport mod -4.6 | KCC2 secondary inactive | KCC2 bumet counter inactive | KCC2 secondary2 0.022 | HEK293 Tl flux inactive | KCC2 retest ouab 0.014 | HEK293 Tl flux2 inactive
CCOc1nc(-c2ccc(OC)cc2)ccc1-c1noc(-c2cccnc2)n1	none (no result: KCNQ1 pot, SUMO Mot1 rescue, KCNQ1 block, hERG rescue, AI-2 QS modul)
O=C(C1CC(=O)N(c2ccccc2)C1)N1CCN(c2ccccc2)CC1 (configuration not stated)	none (no result: Cl transport mod)
Cn1c(CSc2nc3ccccc3s2)nc2ccccc21	Cl transport mod -4.4 | KCC2 secondary inactive | KCC2 bumet counter inactive | KCC2 secondary2 0.0244 | HEK293 Tl flux inactive | KCC2 retest ouab inconclusive | HEK293 Tl flux2 inactive
COc1ccc(COc2cc(-c3cccc(OC)c3)nc3ccc(NC(=O)c4ccc(OC)cc4)cc23)cc1	none
OCCNc1ncnc2ccc(Br)cc12	none (no result: Cl transport mod)
CCn1c(CCNC(=O)c2cccs2)nnc1SCC(=O)Nc1nc(-c2ccccc2)cs1	Cl transport mod -3.22 | KCC2 secondary inactive | KCC2 bumet counter inactive | KCC2 secondary2 inconclusive | HEK293 Tl flux inactive | KCC2 retest ouab 0.0137 | HEK293 Tl flux2 inactive
CCSS(=O)(=O)c1cccc2cccnc12	Cl transport mod 3.9 (no result: AI-2 QS modul) | KCC2 secondary inconclusive | KCC2 bumet counter 0.0079 | KCC2 secondary2 inactive | HEK293 Tl flux 0.01 | KCC2 retest ouab inconclusive | HEK293 Tl flux2 0.014
O=C(Nc1nc(-c2ccccc2)ns1)c1cccs1	none (no result: Cl transport mod) | KCC2 secondary inactive | KCC2 bumet counter inactive | KCC2 secondary2 inactive | HEK293 Tl flux inactive | KCC2 retest ouab 0.0149 | HEK293 Tl flux2 inactive
O=S(=O)(c1cccc2cccnc12)N1CCN(Cc2ccccc2)CC1	Cl transport mod -3.06 | KCC2 secondary inactive | KCC2 bumet counter inactive | KCC2 secondary2 0.0248 | HEK293 Tl flux inactive | KCC2 retest ouab 0.0172 | HEK293 Tl flux2 inactive
